Molecules are shown by their SMILES.

Data set [1] has as its target T1, D(2) dopamine receptor (Homo sapiens, UniProt P14416). Briefly: Binding affinity at dopamine D2 receptor. The method in brief: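 Membranes from cells stably expressing D2 receptor (4-7 pmol/mg protein; Ltk- cells in one passage, CHO in another), made by hypotonic lysis and 48,000g spin and stored at -80 °C. Incubated with 0.5 nM [3H]methylspiperone for 1 h at room temperature. Nonspecific binding set by 10 µM (-)-sulpiride. Rapid filtration, then scintillation counting. One-site competition fit; Ki is the mean of separate determinations.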

In data set [2] the target is T2, D(1A) dopamine receptor (Homo sapiens, UniProt P21728). Briefly: Displacement of [3H]SCH 23390 from human dopamine D1 receptor expressed in CHO cells. The format is cell-based. On the technique in general: Loss of bound radioactivity is the signal in a displacement assay; it reports binding, not function.
In data set [3] the target is T3, Alpha-2A adrenergic receptor (Homo sapiens, UniProt P08913).
T3 sequence (P08913 whole entry): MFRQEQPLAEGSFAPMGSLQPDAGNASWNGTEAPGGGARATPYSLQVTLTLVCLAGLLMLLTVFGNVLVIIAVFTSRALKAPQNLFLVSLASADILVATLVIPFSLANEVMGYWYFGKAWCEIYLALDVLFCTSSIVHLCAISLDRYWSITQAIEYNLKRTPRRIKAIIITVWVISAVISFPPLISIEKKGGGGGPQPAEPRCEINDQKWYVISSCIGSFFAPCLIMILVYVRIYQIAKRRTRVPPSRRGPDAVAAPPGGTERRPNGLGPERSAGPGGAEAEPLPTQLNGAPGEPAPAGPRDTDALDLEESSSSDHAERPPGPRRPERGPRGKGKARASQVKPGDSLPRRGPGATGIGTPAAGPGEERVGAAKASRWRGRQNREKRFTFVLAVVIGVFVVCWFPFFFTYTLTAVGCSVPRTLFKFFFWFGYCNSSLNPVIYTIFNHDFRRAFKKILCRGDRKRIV
Kind of data set: Binding affinity at adrenergic alpha2A receptor.

The target in data set [4] is T1, D(2) dopamine receptor. Kind of data set: Displacement of [3H]methylspiperone from human dopamine D2 receptor expressed in CHO cells. The class given is cell-based.
The target in data set [5] is 5-hydroxytryptamine receptor 2A (Homo sapiens, UniProt P28223). Briefly: Binding affinity at 5HT2A receptor.
Data set [6] has as its target T4, D(4) dopamine receptor (Homo sapiens, UniProt P21917).
T4 sequence (P21917 whole entry): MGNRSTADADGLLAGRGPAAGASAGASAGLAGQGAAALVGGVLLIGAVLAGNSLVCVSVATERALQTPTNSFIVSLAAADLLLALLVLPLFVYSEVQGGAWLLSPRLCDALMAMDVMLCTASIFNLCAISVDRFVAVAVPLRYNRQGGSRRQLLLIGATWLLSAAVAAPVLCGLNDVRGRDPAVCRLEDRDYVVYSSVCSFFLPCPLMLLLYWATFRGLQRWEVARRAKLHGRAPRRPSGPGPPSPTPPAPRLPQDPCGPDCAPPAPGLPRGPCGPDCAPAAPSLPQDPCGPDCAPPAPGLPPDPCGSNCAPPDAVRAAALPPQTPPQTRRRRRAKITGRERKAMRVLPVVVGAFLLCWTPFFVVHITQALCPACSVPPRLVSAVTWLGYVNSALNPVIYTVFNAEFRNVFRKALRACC
Briefly: Binding affinity at dopamine D4 receptor.

For data set [7], the target named is D(1B) dopamine receptor (Homo sapiens, UniProt P21918). Briefly: Binding affinity at dopamine D5 receptor.
In data set [8] the target is T2, D(1A) dopamine receptor. Briefly: Activity at dopamine D1 receptor by cAMP assay. To be noted: for Activity: filed as antagonist. The format is functional.
The nature of data set [9]: Tmax in Sprague-Dawley rat plasma at 10 mg/kg, po. The format is ADME, organism-based. The arrangement: dose 10 mg/kg, route oral. The method, boiled down:
(§1)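 Single oral dose of 10 mg/kg to two male Sprague-Dawley rats. Blood drawn at several time points. Plasma levels of individual animals, generally within ±25% of the mean, were used to calculate PK parameters.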

A short description of data set [10]: AUC in Sprague-Dawley rat plasma at 10 mg/kg, po. The class given is ADME, organism-based. Details: dose 10 mg/kg, route oral. The method, boiled down: as §1
Data set [11] can be described thus: Cmax in Sprague-Dawley rat plasma at 10 mg/kg, po. The format is ADME, organism-based. Details: dose 10 mg/kg, route oral. The method in brief: as §1

Chain of 5-hydroxytryptamine receptor 2A (P28223 whole entry): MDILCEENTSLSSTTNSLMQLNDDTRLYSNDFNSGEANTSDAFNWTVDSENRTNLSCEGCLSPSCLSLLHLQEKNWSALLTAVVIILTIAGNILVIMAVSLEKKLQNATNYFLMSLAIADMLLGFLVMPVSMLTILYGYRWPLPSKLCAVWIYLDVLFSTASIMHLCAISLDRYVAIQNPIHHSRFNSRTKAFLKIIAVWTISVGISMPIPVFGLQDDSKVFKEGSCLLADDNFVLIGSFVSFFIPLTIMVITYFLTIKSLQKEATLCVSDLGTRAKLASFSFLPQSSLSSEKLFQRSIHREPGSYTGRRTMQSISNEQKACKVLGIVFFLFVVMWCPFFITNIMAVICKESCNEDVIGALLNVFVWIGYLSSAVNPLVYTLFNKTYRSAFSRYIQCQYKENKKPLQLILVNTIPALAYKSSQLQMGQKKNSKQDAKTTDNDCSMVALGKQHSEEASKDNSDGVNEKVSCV
T1 sequence (P14416 whole entry): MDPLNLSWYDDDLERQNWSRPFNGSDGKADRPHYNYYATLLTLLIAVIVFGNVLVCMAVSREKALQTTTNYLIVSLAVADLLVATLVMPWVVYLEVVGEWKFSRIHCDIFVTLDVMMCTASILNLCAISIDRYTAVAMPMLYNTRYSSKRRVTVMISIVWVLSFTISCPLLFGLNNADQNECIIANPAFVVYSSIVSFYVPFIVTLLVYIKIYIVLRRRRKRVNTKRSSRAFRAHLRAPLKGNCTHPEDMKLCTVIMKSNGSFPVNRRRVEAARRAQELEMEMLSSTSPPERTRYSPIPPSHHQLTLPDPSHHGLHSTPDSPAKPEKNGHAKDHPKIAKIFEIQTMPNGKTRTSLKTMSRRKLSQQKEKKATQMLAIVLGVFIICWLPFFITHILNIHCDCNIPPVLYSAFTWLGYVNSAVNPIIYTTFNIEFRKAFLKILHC
Chain of D(1B) dopamine receptor (P21918 whole entry): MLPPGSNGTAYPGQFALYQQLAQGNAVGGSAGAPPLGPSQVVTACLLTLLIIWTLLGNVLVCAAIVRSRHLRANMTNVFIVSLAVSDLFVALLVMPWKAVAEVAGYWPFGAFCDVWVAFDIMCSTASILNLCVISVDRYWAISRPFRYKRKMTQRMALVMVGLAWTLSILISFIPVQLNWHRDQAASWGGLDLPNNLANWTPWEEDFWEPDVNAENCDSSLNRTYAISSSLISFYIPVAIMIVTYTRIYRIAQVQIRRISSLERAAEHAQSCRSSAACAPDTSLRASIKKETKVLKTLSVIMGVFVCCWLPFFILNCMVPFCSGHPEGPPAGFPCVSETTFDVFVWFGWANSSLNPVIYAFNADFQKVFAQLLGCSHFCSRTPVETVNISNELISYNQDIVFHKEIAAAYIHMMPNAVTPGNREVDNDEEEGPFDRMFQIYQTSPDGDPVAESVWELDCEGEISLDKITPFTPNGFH
T2 sequence (P21728 whole entry): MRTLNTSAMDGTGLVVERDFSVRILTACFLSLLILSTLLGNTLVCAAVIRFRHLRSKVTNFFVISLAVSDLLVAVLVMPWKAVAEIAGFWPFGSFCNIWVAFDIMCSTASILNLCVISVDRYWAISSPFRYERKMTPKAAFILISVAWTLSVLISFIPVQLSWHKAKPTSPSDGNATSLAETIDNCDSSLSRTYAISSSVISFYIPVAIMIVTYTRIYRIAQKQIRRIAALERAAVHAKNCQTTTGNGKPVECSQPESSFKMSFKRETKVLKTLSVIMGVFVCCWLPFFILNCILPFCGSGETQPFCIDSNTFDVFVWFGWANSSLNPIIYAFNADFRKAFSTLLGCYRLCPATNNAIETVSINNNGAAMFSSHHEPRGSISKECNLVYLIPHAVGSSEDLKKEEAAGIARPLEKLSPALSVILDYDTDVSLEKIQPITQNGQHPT

The term Ki denotes a measure of affinity in units of concentration, obtained from inhibition or displacement. Read a low Ki as a stronger hold on the target. `CN1CCN(C2=Nc3cc(Cl)ccc3N(NC(=O)c3c(F)cccc3C(F)(F)F)c3ccccc32)CC1`: the Ki is 383 nM in data set [1]; 2.5 nM in data set [2]; 2000 nM in data set [3]; 383 nM in data set [4]; 1.2 nM in data set [5]; 2000 nM in [6]. The Ki in data set [7] turned out to be 7 nM. In data set [8], the Kb turned out to be 2.3 nM. The Activity result in data set [8] was “Antagonist”.
As a reminder, the Tmax is the time at which the peak concentration occurs. The AUC is concentration integrated over time. A higher AUC goes with high exposure. The term Cmax denotes the highest concentration seen after dosing. For the compound `CN1CCN(C2=Nc3cc(Cl)ccc3N(NC(=O)c3cccc4ccccc34)c3ccccc32)CC1`, the inhibition constant (Ki) in [1] was 458 nM; in [2], 3.8 nM; in data set [3] it was 882 nM; in [4], 458 nM; in data set [5] it was 1 nM; in data set [6], 977 nM. In [7], affinity was put at a Ki of 105 nM. Moreover, in data set [9], the time to peak (Tmax) came out at 1 h. The compound further registered an exposure (AUC) in [10] of 12900 ng·h/mL. The Kb in data set [8] amounted to 2 nM. Besides, in data set [8], the Activity result is “Antagonist”. Also, in data set [11], the concentration peaked (Cmax) at 3570 ng/mL.
`CN1CCN(C2=Nc3cc(Cl)ccc3N(NC(=O)c3cc(Cl)cc(Cl)c3)c3ccccc32)CC1`: the inhibitory constant (Ki) turned out to be 24 nM in data set [2] and 608 nM in [4].
In the same order, the values of `CN1CCN(C2=Nc3cc(Cl)ccc3N(NC(=O)c3ccsc3)c3ccccc32)CC1` are 9 nM and 3000 nM.
In the same order, the values of `CN1CCN(C2=Nc3cc(Cl)ccc3N(NC(=O)c3sccc3-c3ccccc3)c3ccccc32)CC1` are 39 nM and 78 nM.
`CN1CCN(C2=Nc3cc(Cl)ccc3N(NC(=O)c3nccc4ccccc34)c3ccccc32)CC1`: the inhibitory constant (Ki) in [2] was found to be 23 nM; in [4], 484 nM.
As for `CN1CCN(C2=Nc3cc(Cl)ccc3N(NC(=O)c3ccccc3Cl)c3ccccc32)CC1`, the inhibition constant Ki in data set [1] was found to be 181 nM; in [2], 4 nM; in data set [3] it was 455 nM; in data set [4], 181 nM; in data set [5], 1 nM; in data set [6], 870 nM. Besides, the Ki in data set [7] was 73 nM. The Tmax in data set [9] came out at 1 h. For the same compound, the AUC in data set [10] was 2660 ng·h/mL. In [8], this compound returned a Kb of 2.8 nM. In addition, the Activity entry in data set [8] was “Antagonist”. Moreover, in data set [11], the concentration peaked (Cmax) at 821 ng/mL.
With `Cc1cccc(C(=O)NN2c3ccc(Cl)cc3N=C(N3CCN(C)CC3)c3ccccc32)c1`, the Ki amounted to 3 nM in data set [2] and 517 nM in data set [4].
Consider `CN1CCN(C2=Nc3cc(Cl)ccc3N(NC(=O)c3ccc4ccccc4c3)c3ccccc32)CC1`, for which the Ki in [2] was determined as 7.4 nM; in [4], 1310 nM.
In the same order, the values of `CN1CCN(C2=Nc3cc(Cl)ccc3N(NC(=O)C(F)(F)F)c3ccccc32)CC1` are 86 nM and 1900 nM.
For `CN1CCN(C2=Nc3cc(Cl)ccc3N(NC(=O)c3ccc(Br)cc3)c3ccccc32)CC1`, the results for the Ki in data set [2] and in data set [4] were 14 nM and 2390 nM, respectively.
On to `CN1CCN(C2=Nc3cc(Cl)ccc3N(NC(=O)c3ccccc3N3CCN(C)CC3)c3ccccc32)CC1`, for which the inhibition constant Ki in data set [2] was found to be 237 nM; in data set [4], 3770 nM.
Consider `CCOc1ccc2ccccc2c1C(=O)NN1c2ccc(Cl)cc2N=C(N2CCN(C)CC2)c2ccccc21`, for which the inhibition constant (Ki) is 65 nM in data set [2] and 274 nM in data set [4].
For the compound `Cc1cccc(N)c1C(=O)NN1c2ccc(Cl)cc2N=C(N2CCN(C)CC2)c2ccccc21`, the Ki in data set [1] turned out to be 1020 nM; in [2], 3.2 nM; in [3], 456 nM; in data set [4] it was 1020 nM; in [5], 2.9 nM; in data set [6] it was 4850 nM. This compound also displayed a Ki in data set [7] of 58 nM. The same compound returned a Kb in data set [8] of 6.7 nM. In data set [8], the Activity result was “Antagonist”.
On to `COc1ccc(CCC(=O)NN2c3ccc(Cl)cc3N=C(N3CCN(C)CC3)c3ccccc32)cc1Cl`, for which the Ki in data set [2] was determined as 56 nM; in data set [4], 582 nM.
Take `COc1cccc(C(=O)NN2c3ccc(Cl)cc3N=C(N3CCN(C)CC3)c3ccccc32)c1`: the figures for the Ki in [2] and in [4] were 13 nM and 1130 nM, respectively.
For `CN1CCN(C2=Nc3cc(Cl)ccc3N(NC(=O)c3ccc(Cl)c(Cl)c3)c3ccccc32)CC1` the same measures were 12 nM and 6390 nM.
As to `CN1CCN(C2=Nc3cc(Cl)ccc3N(NC(=O)CCC3CCCC3)c3ccccc32)CC1`, the Ki in data set [2] was found to be 111 nM; in data set [4] it was 1950 nM.
For `CN1CCN(C2=Nc3cc(Cl)ccc3N(NC(=O)C3CCCCC3)c3ccccc32)CC1` the same measures were 42 nM and 1780 nM.
As for `CN1CCN(C2=Nc3cc(Cl)ccc3N(NC(=O)c3c(N)cccc3Cl)c3ccccc32)CC1`, the inhibitory constant (Ki) was found to be 496 nM in data set [1]; 2.6 nM in data set [2]; 327 nM in data set [3]; 496 nM in [4]; 0.9 nM in data set [5]; 808 nM in [6]. The same compound yielded a Ki in [7] of 53 nM. Besides, the Kb in data set [8] came to 1.7 nM. Further, in [8], the Activity entry was “Antagonist”.
With `CN1CCN(C2=Nc3cc(Cl)ccc3N(NC(=O)c3cccc(F)c3)c3ccccc32)CC1`, the Ki in [2] is 47 nM; in data set [4], 921 nM.
In the same order, the values of `CN1CCN(C2=Nc3cc(Cl)ccc3N(NC(=O)c3c(Cl)cccc3Cl)c3ccccc32)CC1` are 3.4 nM and 240 nM.
For `CN1CCN(C2=Nc3cc(Cl)ccc3N(NC(=O)c3ccccc3Oc3ccccc3)c3ccccc32)CC1`, the inhibition constant Ki in [2] came to 51 nM; in [4], 431 nM.
For `Cc1ccc(C(=O)NN2c3ccc(Cl)cc3N=C(N3CCN(C)CC3)c3ccccc32)cc1` the same measures were 7.7 nM and 1520 nM.
For the compound `Cc1cccc(C)c1C(=O)NN1c2ccc(Cl)cc2N=C(N2CCN(C)CC2)c2ccccc21`, the Ki in data set [1] is 287 nM; in data set [2] it was 3 nM; in data set [3] it was 791 nM; in data set [4] it was 287 nM; in data set [5], 2.2 nM; in [6], 1870 nM. In addition, the Ki in [7] came to 31 nM. In data set [8], this compound displayed a Kb of 2.8 nM. Further, the Activity entry in [8] was “Antagonist”.
For the compound `COc1cccc(OC)c1C(=O)NN1c2ccc(Cl)cc2N=C(N2CCN(C)CC2)c2ccccc21`, the Ki was 340 nM in [1]; 1.6 nM in data set [2]; 169 nM in data set [3]; 340 nM in data set [4]; 13.8 nM in [5]; 1810 nM in data set [6]. The affinity in data set [7], expressed as Ki, was 38 nM. For the same compound, the Tmax in data set [9] is 0.5 h. The AUC in data set [10] stood at 2670 ng·h/mL. In addition, in [8], the Kb was 0.7 nM. Besides, in data set [8], the Activity result was “Antagonist”. Moreover, the peak level in [11] (Cmax) was 802 ng/mL.
For `CN1CCN(C2=Nc3cc(Cl)ccc3N(NC(=O)c3ccco3)c3ccccc32)CC1`, the results for the inhibition constant (Ki) in data set [2] and in data set [4] were 15 nM and 837 nM, respectively.
In the same order, the values of `CN1CCN(C2=Nc3cc(Cl)ccc3N(NC(=O)c3ccccc3NC3CCCCC3)c3ccccc32)CC1` are 62 nM and 3820 nM.

The record behind these values is ChEMBL document CHEMBL1146871, “Hydrazides of clozapine: a new class of D1 dopamine receptor subtype selective antagonists” (Bioorg Med Chem Lett, 2006).
